# Test results published in ChEMBL document CHEMBL4513216, “Probing the Open Global Health Chemical Diversity Library for Multistage-Active Starting Points for Next-Generation Antimalarials” (ACS Infect Dis, 2020).
# Assay: Toxicity liver stage against HepG2, at 10uM
# Assay type: cell-based
# Design: test concentration 10 uM, cell line HepG2-A16-CD81EGFP
# Settings: human, HepG2-A16-CD81EGFP cells; read-out: INHIBITION
# Procedure, shortened: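 Uninfected HepG2-A16-CD81EGFP cells, 3 × 10^3 per well, 1536-well, plated on prespotted compound at 10 μM final, parasite-free screening media added to match infected plates; puromycin 10 μM positive, DMSO 0.5% negative; run in parallel with 48 h PbLuc assay at 37 °C, 5% CO2; viability by CellTiter-Glo luminescence, normalized to controls.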
row,Compound,cytotoxicity at 10 µM [%]
1,Cc1oc(-c2ccc(F)cc2)nc1CN1CCOCS1(=O)=O,4.57
2,c1cnnc(N2CCCC(NCc3nc(-c4cccs4)no3)C2)c1 (stereo not drawn),15.8
3,CC(C)COCCCNC(=O)NCC(O)c1cccc(F)c1 (stereo not drawn),-3.1
4,CC(CNS(=O)(=O)c1cccc(Cl)c1)N1CCN(C)CC1 (stereo not drawn),9.26
5,CN1CCOC(CNCc2nc(-c3ccccc3)cs2)C1 (stereo not drawn),-11.5
6,CCc1noc(CCC(=O)N[C@@H]2CC[C@@H](n3ccnc3)[C@@H]2O)n1,-15.5
7,O=C(NC1CCc2c(ccc(=O)n2CC2CC2)C1)c1ccsc1 (stereo not drawn),-4.48
8,CCCn1cc(C(=O)N2CCCC2(C)c2nc(C)cc(N)n2)cn1 (stereo not drawn),-1.13
9,O=C(NCCn1ccnc1)N1CCN(Cc2ccco2)CC1,3.94
10,Cc1ccc(-c2nc(CN3CCCCC3Cn3cncn3)no2)cc1 (stereo not drawn),-0.403
11,Cc1nc(C2CCCNC2)cc(N(C)CCc2ccccc2)n1 (stereo not drawn),-1.36
12,Cc1noc(C)c1CC(=O)N1CCCC(Cc2ccccn2)C1 (stereo not drawn),4.75
13,CN(C)Cc1cc(C2CCCN(S(=O)(=O)c3cccc(Cl)c3)C2)nn1C (stereo not drawn),0.288
14,CC(C)Oc1ncnc2c1CCN(Cc1cccs1)CC2,-0.935
15,COCCN1CCC2(CC1)CC(N1CCOCC1)c1cc(C)ccc12 (stereo not drawn),-106
16,Cc1cc(C)n(-c2ccc(CNCc3ccc(C)o3)cn2)n1,-6.57
17,CCn1cc(-n2cc3nc(N4CCCC4)[nH]cc-3c2=O)cn1,2.77
18,CC(C)OCc1ccc(CNC(=O)CC(F)(F)F)cc1,-2.26
19,CCc1nnc2n1CCN(C(=O)C(OC)c1ccccc1)C2 (stereo not drawn),3.65
20,CCOc1cccc2c1OCC(=O)N(c1ccc3c(c1)OCCO3)C2,13.1
21,Cc1cc(F)ccc1CNCCn1cccn1,-10.2

row,Compound,cytotoxicity at 10 µM [%]
1,Fc1cccnc1OC[C@@]12CCO[C@@H]1CCN(CC1CCOCC1)C2,-14.6
2,CCSCC(C)NCc1cc(-c2ccco2)on1 (stereo not drawn),1.29
3,Cc1nc(CN2CCCC23CCN(c2nc4ccccc4s2)CC3)co1,-1.99
4,Cn1ccnc1CN1CCCN(C(=O)COC2CCCC2)CC1,-18.1
5,Cc1noc(C)c1CN1CC[C@H]2[C@H]1CCN2CC1CCOCC1,2
6,CCOCCCNC(=O)c1cc(Br)c2c(c1)OCCO2,-2.21
7,c1cncc(N2CCOCC3(CCCN(c4nncs4)C3)C2)c1 (stereo not drawn),-1.42
8,COc1cccc2c1OCC(CNC(=O)Cn1ccnc1C)C2 (stereo not drawn),-150
9,CC(O)CN1CCC(CNCc2cccc(Br)c2)CC1 (stereo not drawn),-12.1
10,Cc1cnn(CC2CCCN2c2ccc(C#N)cn2)c1 (stereo not drawn),14
11,CCCn1cc(NC(=O)c2cccc(CN3CC[C@H](O)C3)c2)nn1,-12.2
12,COCCOc1ccc(CNCC2CNc3cc(C)nn3C2)cn1 (stereo not drawn),-10.7
13,CC(C)(C)OC(=O)Cn1nc(C2CC2)cc(C(F)(F)F)c1=O,-8.96
14,O=C(CCn1nc(C(=O)Nc2ccccc2)ccc1=O)Nc1nccs1,-2.83
15,O=S(=O)(NCc1cccnc1OC1CCCC1)N1CCOCC1,1.46
16,Cc1ccnc(NCc2ccccc2N2CCOCC2)n1,-0.268
17,O=C([C@H]1C[C@H]2OCC[C@H]2N(C(=O)c2ccnnc2)C1)N1CCCCO1,4
18,O=C(COc1ccccc1)NS(=O)(=O)Cc1ccccc1,-12.3
19,Cc1cc(F)ccc1NC(=O)Cn1cc(C(=O)O)ccc1=O,-0.555
20,O=C(NCc1cccnc1)c1nc2c(s1)CCCN2c1ncccn1,8.44
21,Cc1nc(CNC(=O)N2CCCC(c3ncc[nH]3)C2)sc1C (stereo not drawn),-0.331

row,Compound,cytotoxicity at 10 µM [%]
1,CCc1cc(NCC(O)CN2CCCC2)ncn1 (stereo not drawn),6.09
2,CCc1ncc2c(n1)CN(c1nc(C)ccc1C(=O)O)C2,8.25
3,c1cnnc(N2CCCC(NCc3ccc(-n4ccnc4)cc3)C2)c1 (stereo not drawn),0.866
4,Cc1csc(NC(=O)NCCCN2CCC(C(N)=O)CC2)n1,2.48
5,CC(=O)N1CCN(C(=O)C2SCCc3sccc32)CC1 (stereo not drawn),-11.5
6,CN(C)C(=O)c1noc2c1CN(C(=O)CCC1CCCCN1C)CC2 (stereo not drawn),-2.74
7,O=C(CN1CCCC(Cn2cncn2)C1)NCCOc1ccccc1 (stereo not drawn),5.61
8,CN1CC(=O)N(c2ccsc2)CC12CCN(C(=O)Nc1ccccc1)C2 (stereo not drawn),-78.7
9,CN(c1ncccc1C#N)C1CCN(CCc2ccccn2)CC1,0.926
10,Cc1nc(C)n(CC2CCCN(CC(=O)Nc3ccncc3)C2)n1 (stereo not drawn),-5.75
11,CCCc1nnsc1C(=O)NCC1CCN(S(C)(=O)=O)CC1,-19.7
12,CCC(=O)N1CCC(c2nc3c(c(NC)n2)CN(C)CC3)C1 (stereo not drawn),-3.74
13,CC(C)c1noc(CN(C)C(=O)C2COc3ccccc3C2)n1 (stereo not drawn),2.77
14,CC(=O)N1CCCN(CCCSCc2ccccc2)CC1,-4.53
15,Cn1cccc1C(=O)N[C@@H]1CN(CC2CC2)[C@@H]2COC[C@@H]21,1.66
16,CCS(=O)(=O)N1CCC(NC(=O)c2cc3ccccc3cc2O)CC1,-2.1
17,c1cc(-c2cc(C3CCN(Cc4cncnc4)C3)ccn2)ccn1 (stereo not drawn),-0.969
18,O=C(O)[C@@H]1CN(C(=O)CSCC2CC2)C[C@H]1c1ccncc1,-17.6
19,CC(=O)N1CCCC(c2cccc(-n3ccnc3)n2)C1 (stereo not drawn),-9.08
20,COCCN1CCN(S(C)(=O)=O)Cc2cccnc21,5.7
21,CCOCCC(=O)NCC1CCCO1 (stereo not drawn),6.56

row,Compound,cytotoxicity at 10 µM [%]
1,CN1CCCC2(CCN(C(=O)c3ccncc3)C2)C1 (stereo not drawn),-68.3
2,COCCO[C@@H]1C[C@H]2CN(C(=O)c3cnccn3)CCN2C1,-8.58
3,NCC(c1ccccc1)N1CCc2sccc2C1 (stereo not drawn),1.88
4,Cc1ccc(CN2CC[C@H]3OCC[C@@]3(C(=O)N3CCCO3)C2)s1,2.08
5,O=C1NCC2(CCCN(C(=O)CCn3cnc4ccccc43)CC2)O1 (stereo not drawn),-4.8
6,Cc1cnn(CCCNC(=O)NCCS(=O)(=O)Nc2ccccc2)c1,1.07
7,CNC(=O)CC1CC2(CCN(S(C)(=O)=O)CC2)c2ccccc21 (stereo not drawn),5.75
8,O=C(NC1CCc2ccccc2C1)N1CCN(C(=O)C2CCC2)CC1 (stereo not drawn),-5.59
9,Cn1ncc2c(NC3CCSC3)nc(-c3ccncc3)nc21 (stereo not drawn),21.6
10,Cn1ccc2cc(C(=O)N3CC[C@@]4(O)CCCC[C@H]4C3)ccc21,-46.8
11,CC(=O)Nc1ccsc1C(=O)Nc1cnc2n1CCCC2,-4.58
12,CS(=O)(=O)NCCC1CCCCN1C(=O)NCCc1ccccn1 (stereo not drawn),-4.24
13,CNc1cc2c(nn1)CCN(C(=O)C1CCCc3ccccc31)C2 (stereo not drawn),-17.2
14,COc1ncccc1CNC(=O)N1CCCC1c1ccsc1 (stereo not drawn),-15.9
15,Cc1nn(CC(=O)NCc2cc3n(n2)CCCN(CC(C)C)C3)cc1Cl,1.95
16,c1coc(-c2nc(CNC3CCC4(CCNCC4)CC3)no2)c1,-15.8
17,COc1ccc(OC)c(CN2CCC(c3cc(O)nc(C)n3)C2)c1 (stereo not drawn),-15
18,CCOC(=O)CNC(=O)c1cccnc1Oc1ccc(Cl)cc1,1.63
19,CCS(=O)(=O)c1nnc([C@@H](N)Cc2ccccc2)o1,6.99
20,NC(=O)C1Cc2ccccc2CN1CCC(=O)N1CCc2ccccc21 (stereo not drawn),-4.23
